Laboratory results as given in ChEMBL document CHEMBL4373718, “Germacrane Sesquiterpenoids as a New Type of Anticardiac Fibrosis Agent Targeting Transforming Growth Factor β Type I Receptor” (J Med Chem, 2019).
Activity calls are given as the source filed them. No cut-off for these calls is given here.

How the values were obtained:
[1] = Cytotoxicity against Sprague-Dawley rat cardiac fibroblasts assessed as reduction in cell viability at 25 uM measured after 48 hrs by MTT assay
Procedure, shortened: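 Primary adult male SD rat cardiac fibroblasts at passages 2–4, 5000 cells per well. Treated for 48 h, then MTT (5 mg/mL) for 4 h. Formazan dissolved in DMSO and absorbance read at 570 nm. Triplicate wells, three independent experiments.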

[2] = molecular target: T1, TGF-beta receptor type-1 (Rattus norvegicus) (UniProt P80204); assay: Inhibition of TGFbeta1 receptor in TGFbeta1-stimulated Sprague-Dawley rat cardiac fibroblasts assessed as reduction in collagen 1 expression measured after 12 hrs by Western blot analysis
T1 sequence (whole entry): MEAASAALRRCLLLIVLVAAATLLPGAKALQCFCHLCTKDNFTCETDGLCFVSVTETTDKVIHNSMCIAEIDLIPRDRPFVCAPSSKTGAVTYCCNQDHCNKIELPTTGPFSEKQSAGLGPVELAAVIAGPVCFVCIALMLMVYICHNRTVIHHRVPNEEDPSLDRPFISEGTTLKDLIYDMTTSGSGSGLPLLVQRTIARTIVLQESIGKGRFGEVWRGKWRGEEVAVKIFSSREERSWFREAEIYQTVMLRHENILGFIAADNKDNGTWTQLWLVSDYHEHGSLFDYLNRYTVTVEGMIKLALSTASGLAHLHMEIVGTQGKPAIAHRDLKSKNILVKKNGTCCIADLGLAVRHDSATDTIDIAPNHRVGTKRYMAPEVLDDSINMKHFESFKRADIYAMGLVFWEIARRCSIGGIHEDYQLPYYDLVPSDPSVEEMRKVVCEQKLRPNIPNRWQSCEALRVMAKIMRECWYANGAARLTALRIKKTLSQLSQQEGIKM
Procedure, shortened: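 Primary rat cardiac fibroblasts (passages 2–4, 3×10^5 per well) treated with compound plus 10 ng/mL TGFβ1 for 12 h; tested at 2.5, 5 and 10 µM. Lysates run on 10% SDS-PAGE (30 µg protein), probed for FN, α-SMA and collagen I/III, and quantified by densitometry against GAPDH. N=3 independent experiments.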

[3] = molecular target: T1, TGF-beta receptor type-1 (Rattus norvegicus); assay: Inhibition of TGFbeta1 receptor in TGFbeta1-stimulated Sprague-Dawley rat cardiac fibroblasts assessed as reduction in fibronectin mRNA expression at 2.5 to 10 uM measured after 12 hrs by qRT-PCR analysis
Procedure, shortened: (§1)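 Primary rat cardiac fibroblasts (3×10^5 per well) treated with compound plus 10 ng/mL TGFβ1 for 12 h. Total RNA extracted and target transcripts measured by SYBR Green qRT-PCR, normalized to GAPDH.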

[4] = molecular target: T1, TGF-beta receptor type-1 (Rattus norvegicus); assay: Inhibition of TGFbeta1 receptor in TGFbeta1-stimulated Sprague-Dawley rat cardiac fibroblasts assessed as reduction in alpha-SMA mRNA expression at 2.5 to 10 uM measured after 12 hrs by qRT-PCR analysis; procedure, shortened: as §1
[5] = molecular target: T1, TGF-beta receptor type-1 (Rattus norvegicus); assay: Inhibition of TGFbeta1 receptor in TGFbeta1-stimulated Sprague-Dawley rat cardiac fibroblasts assessed as reduction in collagen 3 mRNA expression at 2.5 to 10 uM measured after 12 hrs by qRT-PCR analysis; procedure, shortened: as §1
[6] = Effect on total Smad2 expression in TGFbeta1-stimulated Sprague-Dawley rat cardiac fibroblasts at 10 uM measured after 5 to 30 mins by Western blot analysis; format: ADME
[7] = molecular target: T1, TGF-beta receptor type-1 (Rattus norvegicus); assay: Inhibition of TGFbeta1 receptor in TGFbeta1-stimulated Sprague-Dawley rat cardiac fibroblasts assessed as reduction in Smad2 nuclear translocation at 10 uM measured after 5 mins by Western blot analysis
Procedure, shortened: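 Primary rat cardiac fibroblasts treated with 10 µM compound plus 10 ng/mL TGFβ1 for 5 min. Nuclear and cytosolic fractions separated with a kit and Smad2/Smad3 measured by Western blot.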

Rattus norvegicus [8] = organism: Rattus norvegicus; assay: Effect on TGFbeta2 receptor expression in TGFbeta1-stimulated Sprague-Dawley rat cardiac fibroblasts at 2.5 to 10 uM measured after 5 mins by Western blot analysis; format: functional
Rattus norvegicus [9] = assay: Antifibrotic activity in abdominal aortic constriction Sprague-Dawley rat model of cardiac fibrosis assessed as decrease in heart fibronectin level at 5 mg/kg, ip administered once daily for 4 weeks measured post-last dose by immunohistochemical analysis relative to control; format: functional; set-up: scale not given: the % may be the effect or the level left
Procedure, shortened: (§2)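 Male SD rats (200–250 g) with abdominal aortic constriction (suture tied over a 21-G probe above the renal arteries), under pentobarbital 30 mg/kg ip. Dosed ip daily for 4 weeks. Vehicle was saline with 0.5% DMSO and 5% Kolliphor HS 15. Groups: sham, AAC, AAC+nifedipine 10 mg/kg, n=8 each. Formalin-fixed paraffin sections 4 µm thick; FN and α-SMA by immunohistochemistry, collagen by Masson's trichrome; stained area measured.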

Rattus norvegicus [10] = assay: Antifibrotic activity in abdominal aortic constriction Sprague-Dawley rat model of cardiac fibrosis assessed as decrease in heart alpha-SMA level at 5 mg/kg, ip administered once daily for 4 weeks measured post-last dose by immunohistochemical analysis relative to control; format: functional; set-up: scale not given: the % may be the effect or the level left; procedure, shortened: as §2
Rattus norvegicus [11] = assay: Antifibrotic activity in abdominal aortic constriction Sprague-Dawley rat model of cardiac fibrosis assessed as down regulation of collagen expression in heart at 5 mg/kg, ip administered once daily for 4 weeks measured post-last dose by Western blot analysis; format: functional, organism-based
Procedure, shortened: (§3)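 AAC rats dosed ip daily for 4 weeks, n=8 per group. Hearts homogenized in lysis buffer with protease and phosphatase inhibitors and spun at 12,000 rpm for 30 min at 4 °C. Nuclear and cytoplasmic fractions prepared with a kit. Protein measured by BCA; 30 µg run on 10% SDS-PAGE, transferred to PVDF and immunoblotted; bands quantified by densitometry.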

Rattus norvegicus [12] = assay: Antifibrotic activity in abdominal aortic constriction Sprague-Dawley rat model of cardiac fibrosis assessed as reduction in Smad2 phosphorylation in heart at 5 mg/kg, ip administered once daily for 4 weeks measured post-last dose by Western blot analysis; format: functional, organism-based; procedure, shortened: as §3
Rattus norvegicus [13] = assay: Antifibrotic activity in abdominal aortic constriction Sprague-Dawley rat model of cardiac fibrosis assessed as reduction in Smad3 phosphorylation in heart at 5 mg/kg, ip administered once daily for 4 weeks measured post-last dose by Western blot analysis; format: functional, organism-based; procedure, shortened: as §3
Rattus norvegicus [14] = assay: Antifibrotic activity in abdominal aortic constriction Sprague-Dawley rat model of cardiac fibrosis assessed as reduction in Smad2 phosphorylation in heart at 5 mg/kg, ip administered once daily for 4 weeks measured post-last dose by immunohistochemical analysis; format: functional, organism-based
Procedure, shortened: (§4)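 AAC rats dosed ip daily for 4 weeks, n=8 per group. Phospho-Smad2/3 stained by immunohistochemistry on 4 µm paraffin heart sections. Stained area summed over 6 fields per rat for statistics.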

Rattus norvegicus [15] = assay: Antifibrotic activity in abdominal aortic constriction Sprague-Dawley rat model of cardiac fibrosis assessed as reduction in Smad3 phosphorylation in heart at 5 mg/kg, ip administered once daily for 4 weeks measured post-last dose by immunohistochemical analysis; format: functional, organism-based; procedure, shortened: as §4
Rattus norvegicus [16] = assay: Antifibrotic activity in abdominal aortic constriction Sprague-Dawley rat model of cardiac fibrosis assessed as diastolic left ventricular anterior wall thickness at 5 mg/kg, ip administered once daily for 4 weeks measured post-last dose by echocardiography (reference value: 2.48 +/- 0.42 mm); format: functional
Rattus norvegicus [17] = assay: Antifibrotic activity in abdominal aortic constriction Sprague-Dawley rat model of cardiac fibrosis assessed as diastolic left ventricular internal diameter at 5 mg/kg, ip administered once daily for 4 weeks measured post-last dose by echocardiography (reference value: 7.60 +/- 0.63 mm); format: functional
Rattus norvegicus [18] = assay: Antifibrotic activity in abdominal aortic constriction Sprague-Dawley rat model of cardiac fibrosis assessed as systolic left ventricular posterior wall thickness at 5 mg/kg, ip administered once daily for 4 weeks measured post-last dose by echocardiography (reference value: 3.62 +/- 0.26 mm); format: functional

## C=C(C)[C@@H]1C/C=C(\C)C(=O)CCC2=C[C@@H]1OC2=O
[1]
  Activity: Non-Toxic
[2]
  inhibition: Dose-dependent effect
[3]
  inhibition: Active
[4]
  inhibition: Active
[5]
  inhibition: Active
[6]
  Activity: Non-Toxic
[7]
  inhibition: Active
Rattus norvegicus [8]
  Activity: inactive
Rattus norvegicus [9]
  Activity: 90.7%
Rattus norvegicus [10]
  Activity: 88.8%
Rattus norvegicus [11]
  Activity: Active
Rattus norvegicus [12]
  Activity: Active
Rattus norvegicus [13]
  Activity: Active
Rattus norvegicus [14]
  Activity: Active
Rattus norvegicus [15]
  Activity: Active
Rattus norvegicus [16]
  Activity: 2.11 mm
Rattus norvegicus [17]
  Activity: 8.3 mm
Rattus norvegicus [18]
  Activity: 3.23 mm
